The values below come from PMC3967199 (Scientific Reports, 2014).

Read-outs that look alike come from different tables or passages of the source.

Test [1] deals with H1299 and H460 xenografts. The format is in vivo, NOD/SCID mice.
The test system of test [2] is human NSCLC tumor samples. Description: Tumor microarray binding of Peptide-SAQdot 605. To be noted: of 59 human NSCLC tumor samples; 10 nM Peptide-SAQdot 605, 30 minutes. The method, boiled down:
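Commercial paraffin lung cancer tissue microarray; dewaxed, antigen retrieval in 10 mM citrate pH 6.0 at 65°C for 10 min, blocked in PBS + 2.5% BSA. Stained with peptide conjugated 1:1 to streptavidin-Qdot605 in 50% PBS/50% RPMI with 2.5% bovine serum. Washed, DAPI-mounted, three areas imaged per sample. Red Qdot signal compared against green-channel autofluorescence; scored by five independent scientists.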

For the next test, the system named is MCF7 cells. Description: Peptide-SAQdot605 binding, fluorescence microscopy. The test is classed as cell-based.

Consider FHAVPQSFYTAP [HCC15.2], for which the “Tumor specificity in vivo” value in test [1] (acetylated peptide) is “accumulates in both H1299 and H460 tumors”. The “Tumor uptake of non-acetylated peptide” value in test [1] (free amino-terminus, before acetylation) is reported as “No tumor uptake”. Further, the “Samples scored positive for peptide binding” value in test [2] came out at 24%.

As to EAMNSAEQSAAVVQWEKRRI [Peptide H460.1], in test [1] (animal shown, 24 h), the “H460 tumor/H1299 tumor” value came to 8 fold and the H460 tumor/lung amounted to 15 fold. In test [1] (average of mice (± SEM in text), i.v., ex vivo, 24 h), this sequence registered an H460/lung of 14 ± 6.5. Moreover, the “H460 tumor/H1299 tumor” value in test [1] (average of mice, i.v., ex vivo, 24 h) came to 27. For the same sequence, the “Binding of peptide-SAQdot605” value in the test on MCF7 cells was “specific binding”.
